tim10-1 inh: tim10-1 yeast growth inhibition; actives 2.2% (n = 330,000); AID 463190; inhibition, % at 20 µM; S. cerevisiae tim10-1 ts strain growth, BacTiter-Glo, 24 h;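 active = inhibition of at least 40%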;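 note: mutant grown at 25 °C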
tim23-1 inh: inhibits growth of tim23-1 mutant yeast. S. cerevisiae tim23-1 growth, BacTiter-Glo luminescence, 24 h. inhibition, % at 20 µM. actives 1.3% (n = 330,000). AID 463212;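 active = growth inhibition of the mutant yeast at or above 50%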;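 note: temperature-sensitive mutant grown at 25 °C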
UPR CHOP act: apoptotic UPR (CHOP) activation; CHO-CHOP luciferase reporter, luminescence; percent of tunicamycin response over DMSO baseline; activation, % at 10 µM; actives 0.34% (n = 330,000);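 active = at 10 µM dose, activation of 40% or more, normalized to positive control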
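assay system = CHO CHOP reporter cells | amount = 500 CHO-CHOP cells per well | buffer or medium = F12 with 10% FBS | incubation = 16-18 h cell attachment, then 6 h compound exposure, 37 °C | detection = luminescence read with Steady-Glo | read-out = percent activation relative to tunicamycin control | controls = tunicamycin high control, DMSO low control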
TIM10 inh: inhibits growth of TIM10 yeast strain. S. cerevisiae TIM10 strain growth, BacTiter-Glo luminescence, 24 h. inhibition, % at 10 µM. actives 1.4% (n = 330,000). AID 463195;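 active = inhibition of 40% or more at the single tested concentration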;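 note: wild-type TIM10 isogenic control strain grown at permissive 25 °C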
UPR XBP1 act: activators of adaptive arm of unfolded protein response (XBP1); activation, % at 20 µM; CHO-XBP1 luciferase reporter, IRE1-XBP1 UPR activation, luminescence; percent of tunicamycin response, DMSO as zero; actives 0.33% (n = 330,000);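 active = versus positive control, 20 µM dose yields 30% or more activation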
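Assay system: IRE1-XBP1 luciferase reporter CHO line. Input: 1000 cells/well. Buffer or medium: F12 with 10% serum. Doses: 20 µM, 1% DMSO. Times: overnight seeding at 37 °C, 6 h compound treatment at 37 °C. Technique: Steady-Glo luciferase glow luminescence, 10 min after reagent addition.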
tim10-1 conf: confirmation of tim10-1 mutant yeast growth inhibitors; shares compounds with tim10-1 inh; S. cerevisiae tim10-1 ts strain growth, BacTiter-Glo, 24 h; inhibition, % at 20 µM; actives 56% (n = 7,400); AID 463213;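 active = inhibition of yeast growth at or above a set limit in either of two repeat tests at 20 µM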;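 note: tim10-1 mutant grown at permissive 25 °C to find synthetic lethal compounds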
Numbers stand for hits; - = inactive; . = not tested or not shown. Shown are actives, neighbours in structure and some others; about 3.9% of the full set was active somewhere.

SMILES	tim10-1 inh	tim23-1 inh	UPR CHOP act	TIM10 inh	UPR XBP1 act	tim10-1 conf
Cc1ccc(/C=c2/sc3nnc(-c4ccccc4Cl)n3c2=O)o1	45.1	-	-	-	-	38.0
c1ccc(CN(Cc2ccco2)C(c2ccncc2)c2nnnn2C2CCCC2)cc1 (stereo not drawn)	-	-	-	-	-	.
O=C(c1ccc2nc(N3CCCCC3)sc2c1)N1CCN(c2ccccn2)CC1	50.9	-	-	-	-	34.7
Cc1ccc(NC(=O)CCCCCN2C(=O)[C@@H]3Cc4ccccc4CN3C2=O)c(Cl)c1	-	-	-	-	-	.
CCCCCCN1C=C/C(=C\C=C(C#N)C#N)c2ccccc21	49	-	-	-	-	-
CC(NC(=O)c1ccccc1Cl)C(=O)N1CCN(Cc2ccc3c(c2)OCO3)CC1 (stereo not drawn)	-	-	-	-	-	.
C=CCn1c(SCc2cccc(C#N)c2)nnc1-c1ccccc1O	-	-	-	-	-	.
CCOC(=O)c1cnc(-c2ccccc2)nc1Oc1ccc(Cl)c(Cl)c1	-	-	-	-	-	.
COCCCNC(=O)C1CCC(CNS(=O)(=O)c2ccc3c(c2)CC(C)N3C(=O)C2CC2)CC1 (stereo not drawn)	-	-	-	-	-	.
CC1C2CC(C(CN(C)C)/C2=N/O)C1(C)C (stereo not drawn)	44	-	-	-	-	-
COc1cc2c(c3oc(-c4ccccc4)cc(=O)c13)C=CC(C)(C)O2	47	-	-	-	-	-
S=c1[nH]c(-c2ccccc2)cn1/N=C/c1ccccc1Br	42	-	-	-	-	-
COc1ccccc1NC(=O)COC(=O)CCC(=O)c1cccs1	-	-	-	-	-	.
CN1CCC(=O)N(CCSc2ccc(Br)cc2)CC1	-	-	-	-	-	.
O=C(COC(=O)c1ncc(Cl)c(Cl)c1Cl)NC1CCCCCC1	43	-	-	-	-	-
CN(C)CCCN1c2ccccc2Sc2ccc(C(F)(F)F)cc21	44	-	-	-	-	-
COc1ccccc1/C=C\C(=O)NCC(=O)N/N=C/c1cccc(OC)c1O	50.9	-	-	-	-	-
CCOc1ccc(C(C(=O)NCC2CCCO2)N(Cc2cccnc2)C(=O)c2snc(C(N)=O)c2N)cc1 (stereo not drawn)	-	-	-	-	-	.
COc1cccc(NC(=O)CNC(=O)c2ccc(OC)c(OC)c2)c1	-	-	-	-	-	.
Cc1cc(-c2nc(-c3ccncc3)no2)ccc1[N+](=O)[O-]	-	-	-	-	-	.
COc1ccc2cc(CCNC(=O)c3c(-c4ccccc4Cl)noc3C)c(=O)[nH]c2c1	41	-	-	-	-	-
Cc1ccc(C2=NN(C(=O)C3CCCO3)C(c3ccco3)C2)cc1 (stereo not drawn)	41	-	-	-	-	-
S=c1[nH]nc(C23CC4CC(CC(C4)C2)C3)n1Cc1ccco1	40	-	-	-	-	-
Cc1ccc(NC(=S)NNC(=O)CSc2nnc(-c3ccc(Cl)cc3)n2C2CCCCC2)cc1	42	-	-	-	-	35
CNC(=O)C(=O)NCCN1CCN(S(=O)(=O)c2ccc3ccccc3c2)CC1	-	-	-	-	-	.
SMILES	tim10-1 inh	tim23-1 inh	UPR CHOP act	TIM10 inh	UPR XBP1 act	tim10-1 conf
CCOC(=O)c1nn(-c2ccccc2)c(=O)c2c(N)scc12	51	-	-	-	-	-
Cc1ccc(NC(=O)CSC2=Nc3ccccc3C3CC=NN23)c(C)c1 (stereo not drawn)	44	-	-	-	-	-
N#Cc1cc(O)c(-n2nnc3ccccc32)cc1C#N	-	-	-	-	-	.
CC1=CC(C)(C)Nc2ccc(OC(=O)CCN3C(=O)c4ccccc4C3=O)cc21	40	-	-	-	-	32
Cc1cccc(NC(=O)CN(CC2CCCO2)C(=O)c2ccc(S(C)(=O)=O)cc2)c1C (stereo not drawn)	-	-	-	-	-	.
CCCOc1c(Br)cc(C(=O)OCC(=O)NC(=O)c2cccn2C)cc1OC	-	-	-	-	-	.
O=C(CNC(=O)c1ccccc1F)OC(C(=O)Nc1cc(C(F)(F)F)ccc1Cl)c1ccccc1 (stereo not drawn)	43	-	-	-	-	-
CCc1noc(C)c1C(=O)OC(C)C(=O)Nc1ccccc1OC (stereo not drawn)	-	-	-	-	-	.
O=C(c1cccc(NS(=O)(=O)c2ccc(F)c(F)c2)c1)N1CCCCC1	-	-	-	-	-	.
OC(CNCCc1ccc(C(F)(F)F)cc1)COc1ccc2ccccc2c1 (stereo not drawn)	48	-	-	-	-	-
COc1ccc(OC2CCN(S(=O)(=O)c3cccc(F)c3)CC2)cc1	-	-	-	-	-	.

Source: PubChem BioAssay
